Legend:
ABHD12 [1] = target: T1, ABHD12 (Mus musculus, UniProt Q99LR1); assay: ABHD12-dependent lyso-PS lipase activity of mouse brain membrane proteome; assay type: biochemical
T1 sequence (Q99LR1 1-398): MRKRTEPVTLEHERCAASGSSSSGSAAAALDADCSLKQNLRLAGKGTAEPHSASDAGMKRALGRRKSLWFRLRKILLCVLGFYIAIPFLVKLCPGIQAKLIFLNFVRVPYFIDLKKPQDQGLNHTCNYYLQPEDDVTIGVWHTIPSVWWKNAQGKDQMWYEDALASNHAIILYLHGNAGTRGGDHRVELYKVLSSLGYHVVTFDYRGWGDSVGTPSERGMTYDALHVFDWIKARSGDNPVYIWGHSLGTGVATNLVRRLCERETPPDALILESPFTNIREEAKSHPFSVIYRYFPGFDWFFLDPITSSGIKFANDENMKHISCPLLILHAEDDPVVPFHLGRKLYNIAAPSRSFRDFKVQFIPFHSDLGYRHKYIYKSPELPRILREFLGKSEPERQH

ABHD12 [2] = target: T2, ABHD12 (Homo sapiens, UniProt Q8N2K0); assay type: cell-based
T2 sequence (Q8N2K0 1-398): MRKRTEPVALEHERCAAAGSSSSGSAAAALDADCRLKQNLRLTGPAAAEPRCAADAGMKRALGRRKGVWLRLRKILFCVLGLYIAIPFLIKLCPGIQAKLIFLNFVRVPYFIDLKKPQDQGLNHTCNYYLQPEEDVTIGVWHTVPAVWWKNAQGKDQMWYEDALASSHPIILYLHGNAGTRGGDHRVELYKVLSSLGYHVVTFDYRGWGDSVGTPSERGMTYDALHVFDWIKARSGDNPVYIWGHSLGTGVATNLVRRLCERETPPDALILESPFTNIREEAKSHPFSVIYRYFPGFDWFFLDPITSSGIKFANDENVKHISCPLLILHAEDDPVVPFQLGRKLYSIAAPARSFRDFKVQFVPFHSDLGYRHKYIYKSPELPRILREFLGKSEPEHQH
Summary of the method: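 THP-1 cells (6 million in 10 mL) given test compound (1–1000 nM) or DMSO for 4 h at 37 °C, 5% CO₂, then washed twice in ice-cold DPBS. Membrane proteome incubated with 17:1 lyso-PS (100 μM final), 20 min, 37 °C. Readout is the LC-MS 17:1 FFA/15:0 FFA ratio minus the JJH350 (10 μM)-treated membrane background. IC50 fitted as log(inhibitor) vs normalized response.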

ABHD12 [3] = target: T2, ABHD12; assay: In situ treatment of THP-1 cells, competitive gel-based ABPP with JJH350 probe; assay type: cell-based; conditions: 1 μM, 4 h in situ
Summary of the method: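 Whole THP-1 cells exposed to test compound or DMSO for 4 h at 37 °C, 5% CO₂, then washed twice with ice-cold DPBS. Proteome (1 mg/mL) labelled with JJH350 (2 μM final, 45 min, 37 °C), clicked by CuAAC and resolved on gel. ABHD12 band intensity is expressed relative to the control-treated sample, set to 100%.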

THP-1 cells = assay: Targeted LC-MS of; assay type: cell-based, human; conditions: 4 h
Summary of the method: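 THP-1 cells (6 million in 10 mL) incubated with test compound or DMSO for 4 h at 37 °C, 5% CO₂. Cells washed twice with ice-cold DPBS and stored at −80 °C, then analysed by targeted LC-MS metabolomics for lyso-PS and PS species.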

ABHD12 [4] = target: T2, ABHD12; assay: Gel-based competitive ABPP; assay type: cell-based; conditions: 24 h treatment, JJH350 probe
Summary of the method: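 PBMCs collected from the gradient interface, red cells lysed (5 min, room temperature) and plated in DPBS at 2.26 × 10⁵ cells/cm²; adherent monocytes attach within 1–2 h. After in situ treatment, proteome (1 mg/mL) labelled with JJH350 (2 μM final, 45 min, 37 °C), clicked and run on gel. ABHD12 band intensity is normalised to the control sample (100%).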

PLA2G6 = target: T3, PLA2G6 (Mus musculus, UniProt P97819); assay: Quantitative MS-ABPP of brain membrane proteome from treated mice: PLA2G6; assay type: in vivo; conditions: 30 mg/kg, i.p., 4 h
T3 sequence (P97819 1-807): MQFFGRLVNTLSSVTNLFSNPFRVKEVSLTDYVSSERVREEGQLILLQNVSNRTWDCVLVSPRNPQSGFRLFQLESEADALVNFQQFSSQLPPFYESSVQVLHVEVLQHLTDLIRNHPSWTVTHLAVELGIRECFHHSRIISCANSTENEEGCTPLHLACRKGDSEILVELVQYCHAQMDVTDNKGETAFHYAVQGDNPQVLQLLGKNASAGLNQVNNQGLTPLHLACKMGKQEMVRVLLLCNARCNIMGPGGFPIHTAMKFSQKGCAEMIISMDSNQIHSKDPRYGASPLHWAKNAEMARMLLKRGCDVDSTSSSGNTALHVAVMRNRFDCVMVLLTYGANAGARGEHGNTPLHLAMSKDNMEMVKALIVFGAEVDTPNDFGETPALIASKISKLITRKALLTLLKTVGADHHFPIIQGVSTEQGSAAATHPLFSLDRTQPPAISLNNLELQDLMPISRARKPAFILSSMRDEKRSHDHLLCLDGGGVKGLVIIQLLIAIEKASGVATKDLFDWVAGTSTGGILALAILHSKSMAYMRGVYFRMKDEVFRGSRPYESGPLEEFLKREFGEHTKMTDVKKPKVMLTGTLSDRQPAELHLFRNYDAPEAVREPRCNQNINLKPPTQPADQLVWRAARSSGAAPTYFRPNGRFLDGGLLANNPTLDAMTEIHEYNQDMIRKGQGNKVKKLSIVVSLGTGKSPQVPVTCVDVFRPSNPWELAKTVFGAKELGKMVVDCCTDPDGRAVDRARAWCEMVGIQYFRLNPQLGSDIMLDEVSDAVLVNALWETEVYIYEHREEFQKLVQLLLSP
Summary of the method: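 Mice dosed i.p. with test compound (30 mg/kg) or vehicle and killed after 4 h (isoflurane, then cervical dislocation). Brain membrane serine hydrolase activities quantified by MS-based ABPP. Each protein's value is the mean of median peptide ratios (treated vs vehicle) ± SEM, from n = 4 or 3 independent samples per compound.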

mouse PLA2G6 = target: T4, mouse PLA2G6 (Mus musculus, UniProt P97819); assay: Competitive gel ABPP; assay type: biochemical; conditions: membrane lysate 1 mg/mL of transfected HEK293T cells, FP-Rh
T4 sequence (P97819 1-807): T3 sequence (P97819 1-807)
Summary of the method: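 HEK293T cells transiently transfected with mouse PLA2G6 cDNA (pCMV-SPORT6); membrane lysate (1 mg/mL) prepared. Lysate pre-exposed to test compound, then labelled with FP-Rh (1 μM final, 45 min, 37 °C). Gel band intensity compared with a control-treated sample.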

mice = assay: Two-week daily dosing, overt signs of toxicity; assay type: in vivo, mouse; conditions: adult mice, 30 mg/kg daily, p.o., two weeks

## FC(F)(F)Oc1ccc(Oc2ccnc(N3CCC(NC(=S)Nc4cccnc4)CC3)c2Cl)c(Cl)c1 [DO264, N-3-pyridyl-N’-(1-[3-chloro-4-{2-chloro-4-(trifluoromethoxy)phenoxy}pyridine-2-yl]piperidin-4-yl)thiourea]
ABHD12 [1]
  IC50: 2.8 nM
ABHD12 [2]
  IC50: 26 nM
ABHD12 [3]
  ABHD12 activity in THP-1 cells by competitive gel-based ABPP (in words): complete blockade
THP-1 cells; 0.001-1 μM
  20:4 PS lipids of THP-1 cells: concentration-dependent increase
THP-1 cells; DO264 0.001-1 μM, (S)-DO271 1 μM
  lyso-PS content of THP-1 cells: substantial elevations
ABHD12 [4]
  ABHD12 activity in primary human macrophages: inhibits ABHD12 activity
PLA2G6
  reduction in PLA2G6 activity in treated mice: 40-50%
Mouse PLA2G6
  inhibition of recombinantly expressed PLA2G6: nor did the compound inhibit
mice
  overt signs of toxicity, such as weight loss or behavioral distress: neither compound produced overt signs of toxicity

Reference: paper PMC6263940 (Nature chemical biology, 2018)
